# Measured values collected from several papers.
# Compare with care: the assays were run in different laboratories.
# Target: Calcium/calmodulin-dependent protein kinase type II subunit beta (CAMK2B, Homo sapiens, UniProt Q13554)
Compound,assay,setting,endpoint,result
CN1CC(Oc2cnc(C#N)cc2-c2ccn3nc(NC(=O)C4CC4)cc3c2)C1,"enzyme activity, inhibitor",1 µM,inhibition,-1%
Cc1nc(Cc2cccc(C(F)(F)F)c2)sc1-c1ccc(C(N)=O)nc1,"cell-free assay, competition with immobilised ligand",1 µM,remaining binding,100%
COc1cccc2c(NCc3ccccc3)nc(-n3c(N)nc4ccccc43)nc12,"target engagement in cells, inhibitor, chemoproteomics",20 mM,inhibition,-1.1%
O=C(NC[C@@H]1[C@H]2CN(C(=O)OCc3cc(C(F)(F)F)cc(C(F)(F)F)c3)C[C@@H]12)c1ccc2[nH]nnc2c1,"cell-free assay, competition with immobilised ligand",1 µM,remaining binding,100%
COc1cc2ncnc(Nc3ccc(Oc4ccccc4)cc3C)c2cc1OC,"enzyme activity, inhibitor",1 µM,inhibition,8%
O=c1cc(-c2cccc3c2Sc2ccccc2S3)oc(N2CCOCC2)c1,"enzyme activity, inhibitor",0.5 µM,remaining activity,106%
CCCCN(CCCC)C(=O)CN1C[C@H](c2cc(OC)c3c(c2)OCO3)[C@@H](C(=O)O)[C@@H]1CC(C)(C)CCC,"cell-free assay, competition with immobilised ligand",1 µM,remaining binding,100%
CCN(CC)CCNC(=O)c1c(C)[nH]c(/C=C2\C(=O)Nc3ccc(F)cc32)c1C,"enzyme activity, inhibitor",0.3 µM,inhibition,57%
CCC(=O)N[C@@H]1CC[C@H](C(=O)N(C)c2ccc(-c3nc4ccccc4o3)cc2)C1,"cell-free assay, competition with immobilised ligand",1 µM,remaining binding,100%
CCN(CC)c1ccc(C2=NNC(=O)CC2C)cc1[N+](=O)[O-] (stereo not drawn),"enzyme activity, inhibitor",10 µM,remaining activity,96%
Cc1cc(NC(=O)c2cccc3cc(-c4cccc5[nH]nc(N)c45)ccc23)ccc1F,"enzyme activity, inhibitor",0.1 µM,activity vs control,94%
Nc1ncnc2occ(-c3ccc(NC(=O)Nc4cc(C(F)(F)F)ccc4F)cc3)c12,"enzyme activity, inhibitor",20 µM,remaining activity,95%
Nc1c(C(=O)NCc2ccc(C(=O)NCCCC3CCCCC3)cc2)cnn1-c1ccccc1,"cell-free assay, competition with immobilised ligand",0.1 µM,remaining binding,100%
CNC(=O)c1cc(Oc2ccc(NC(=O)Nc3ccc(Cl)c(C(F)(F)F)c3)cc2)ccn1,"enzyme activity, inhibitor",0.3 µM,inhibition,27%
COc1ccc(COc2ccc(Cc3cnc(N)nc3N)cc2OC)cc1,cell-free assay,0.5 µM,remaining signal,100%
Cc1ccc(Nc2nccc(N(C)c3ccc4c(C)n(C)nc4c3)n2)cc1S(N)(=O)=O,"enzyme activity, inhibitor",10 µM,inhibition,29%
O=C(O)[C@H]1[C@H](Cn2nnc3ccccc3c2=O)CC[C@@H]1C(=O)c1ccc(OCCC2CCOCC2)cc1,"cell-free assay, competition with immobilised ligand",1 µM,remaining binding,100%
Cc1cnc(NC2CCOCC2)nc1-n1cnc(C(=O)NC(CN)c2cc(F)cc(Cl)c2)c1 (stereo not drawn),"enzyme activity, inhibitor, radiometric",1 µM,remaining activity,87%
O=C1NC(=O)c2cc(Nc3ccc(F)cc3)c(Nc3ccc(F)cc3)cc21,cell-free assay,0.5 µM,remaining signal,98.7%
Cc1cc(-n2nc(Cc3cc(F)cc(C(F)(F)F)c3)nc2C)ccc1C(N)=O,"cell-free assay, competition with immobilised ligand",1 µM,remaining binding,100%
CCCCNc1ncc2c(-c3ccc(F)cc3)nn(C[C@H]3CC[C@H](N)CC3)c2n1,"target engagement in cells, inhibitor, chemoproteomics",20 mM,inhibition,29%
Cc1noc([C@H]2C[C@@H](c3ccc(C(F)(F)F)cc3)CN(C(=O)N3CCS(=O)(=O)C3)C2)n1,"cell-free assay, competition with immobilised ligand",1 µM,remaining binding,100%
Cc1ccc(C(=O)Nc2ccc(CN3CCN(C)CC3)c(C(F)(F)F)c2)cc1C#Cc1cnc2cccnn12,"enzyme activity, inhibitor",23.5 nM,remaining activity,97%
Cc1sc(C(=O)NC2COC2)cc1-n1cc(NC(=O)Nc2c(F)cccc2Cl)cn1,"enzyme activity, inhibitor",10 µM,remaining activity,100%
CCN(CC)CCNC(=O)c1c(C)[nH]c(/C=C2\C(=O)Nc3ccc(Cl)cc32)c1C,"enzyme activity, inhibitor",0.5 µM,remaining activity,27.3%
CC(C)c1ccc(NC(=O)c2cccs2)c(-c2nc3ccccc3[nH]c2=O)c1,"enzyme activity, inhibitor",1 µM,activity vs control,108%
N#CCCc1ccc2c(c1)-c1[nH]c3ccc([N+](=O)[O-])cc3c1CC(=O)N2,cell-free assay,0.5 µM,remaining signal,99.3%
CC(C)(C)c1nc2c(s1)c1nc(N)ncc1c1ccc(NS(=O)(=O)c3c(F)cccc3F)c(F)c12,"enzyme activity, inhibitor, radiometric",1 µM,remaining activity,83%
Clc1ccc(Nc2nnc(Cc3ccncc3)c3ccccc23)cc1,cell-free assay,0.5 µM,remaining signal,109%
COc1cc(-c2cc(-c3ccc(N4CCNCC4)cc3)cnc2C)cc(OC)c1OC,"enzyme activity, inhibitor",1 µM,inhibition,1%
